Reference: ChEMBL document CHEMBL4706600, “Synthesis, molecular modeling, in vivo study and anticancer activity against prostate cancer of (+) (S)-naproxen derivatives” (Eur J Med Chem, 2020)
Calls of active or inactive are those of the source. No cut-off for these calls is given here.

Assays:
DU-145 = test: Cytotoxicity against human DU-145 cells assessed as reduction in cell viability by […]; type: functional, cell-based
Summary of the method: (§1)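 Growth of PC-3, DU-145 and LNCaP prostate cancer lines read by MTS tetrazolium proliferation assay. Cisplatin served as the positive reference standard.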

LNCaP [1] = test: Cytotoxicity against human LNCaP cells assessed as reduction in cell viability by […]; type: functional, cell-based; summary of the method: as §1
PC-3 = test: Cytotoxicity against human PC-3 cells assessed as reduction in cell viability by […]; type: functional, cell-based; summary of the method: as §1
[2] = molecular target: Methionine aminopeptidase 2 (Homo sapiens) (UniProt P50579); test: Inhibition of MetAP2 in human LNCaP cells assessed as reduction in JNK/MAPK phosphorylation at 5 to 20 uM incubated upto 120 mins by Western blot analysis; type: cell-based; conditions: dose 5-20 µM, time min <=120
Summary of the method: (§2)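 LNCaP cells (1×10^6 per well, n = 3) plated in phenol-red-free RPMI-1640 with 1% FBS for 24 h, then exposed at 5 and 20 µM for 0, 15, 60 and 120 min. Lysates were assayed for total protein, and phosphorylated AKT, ERK, p38 and JNK were detected by Western blot.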
Target sequence in this assay (P50579 2-478 limits assumed): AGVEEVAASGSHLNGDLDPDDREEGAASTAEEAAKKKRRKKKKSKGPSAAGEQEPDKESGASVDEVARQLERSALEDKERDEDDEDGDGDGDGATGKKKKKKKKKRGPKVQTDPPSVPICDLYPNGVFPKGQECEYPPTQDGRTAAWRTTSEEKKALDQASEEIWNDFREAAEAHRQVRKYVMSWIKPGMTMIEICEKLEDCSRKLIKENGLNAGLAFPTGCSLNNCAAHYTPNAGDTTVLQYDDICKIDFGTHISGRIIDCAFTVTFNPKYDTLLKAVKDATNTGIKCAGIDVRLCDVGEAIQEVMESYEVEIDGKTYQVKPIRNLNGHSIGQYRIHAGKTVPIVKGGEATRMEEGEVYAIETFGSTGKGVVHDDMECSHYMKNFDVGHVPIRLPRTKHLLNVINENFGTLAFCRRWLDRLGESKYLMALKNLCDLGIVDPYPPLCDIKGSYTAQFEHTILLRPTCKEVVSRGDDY

[3] = molecular target: Methionine aminopeptidase 2 (Homo sapiens) (UniProt P50579); test: Inhibition of MetAP2 in human LNCaP cells assessed as reduction in AKT phosphorylation at 5 to 20 uM incubated upto 120 mins by Western blot analysis; type: cell-based; conditions: dose 5-20 µM, time min <=120; summary of the method: as §2
Target sequence in this assay (P50579 2-478 limits assumed): as above

[4] = molecular target: Methionine aminopeptidase 2 (Homo sapiens) (UniProt P50579); test: Inhibition of MetAP2 in human LNCaP cells assessed as reduction in P28/MAPK phosphorylation at 5 to 20 uM incubated upto 120 mins by Western blot analysis; type: cell-based; conditions: dose 5-20 µM; summary of the method: as §2
Target sequence in this assay (P50579 2-478 limits assumed): as above

[5] = molecular target: Methionine aminopeptidase 2 (Homo sapiens) (UniProt P50579); test: Inhibition of MetAP2 in human LNCaP cells assessed as reduction in ERK/MAPK phosphorylation at 5 to 20 uM incubated upto 120 mins by Western blot analysis; type: cell-based; conditions: dose 5-20 µM, time min <=120; summary of the method: as §2
Target sequence in this assay (P50579 2-478 limits assumed): as above

[6] = Toxicity in mouse assessed as effect on keratin level measured after 3 days by blood analyser(reference value: 0.2+/- 0.07 mg/dl); type: tissue-based; conditions: 72 h, time 3 day
[7] = Toxicity in mouse assessed as effect on albumin level measured after 15 days by blood analyser(reference value: 2.6+/- 0.36 g/dl); conditions: 360 h
[8] = molecular target: Methionine aminopeptidase 2 (Homo sapiens) (UniProt P50579); test: Inhibition of MetAP2 (unknown origin) incubated measured at 12.5 to 200 uM for 30 mins by spectrophotometric analysis; conditions: dose 12.5-200 µM
Target sequence in this assay (P50579 whole entry, looked up): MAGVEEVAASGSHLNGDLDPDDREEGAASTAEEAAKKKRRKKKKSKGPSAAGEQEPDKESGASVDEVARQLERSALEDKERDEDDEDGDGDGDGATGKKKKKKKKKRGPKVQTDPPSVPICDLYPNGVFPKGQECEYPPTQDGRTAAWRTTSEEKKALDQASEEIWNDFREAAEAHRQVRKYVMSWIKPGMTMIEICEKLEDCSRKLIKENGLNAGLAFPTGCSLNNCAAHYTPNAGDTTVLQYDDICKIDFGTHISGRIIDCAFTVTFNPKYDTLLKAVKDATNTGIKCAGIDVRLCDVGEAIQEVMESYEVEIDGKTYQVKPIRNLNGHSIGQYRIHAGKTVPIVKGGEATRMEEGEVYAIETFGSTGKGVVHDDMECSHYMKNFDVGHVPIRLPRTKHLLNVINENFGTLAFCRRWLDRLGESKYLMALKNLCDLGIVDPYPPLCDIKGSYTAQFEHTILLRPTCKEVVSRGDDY

[9] = Toxicity in mouse assessed as effect on total bilirubin level measured after 3 days by blood analyser(reference value: 0.27+/- 0.05 mg/dl); type: tissue-based; conditions: 72 h, time 3 day
LNCaP [10] = test: Induction of apoptosis in human LNCAP cells assessed as up regulation of Caspase 3 expression upto 20 uM measured after 6 hrs by Rt-PCR; type: functional, cell-based; conditions: dose microM <=20, time 6.0 hrs, TDE = time-dependent effect
LNCaP [11] = test: Induction of apoptosis in human LNCAP cells assessed as down regulation of Bcl-2 expression upto 20 uM measured after 6 hrs by Rt-PCR; type: functional, cell-based; conditions: dose microM <=20, time 6.0 hrs
LNCaP [12] = test: Induction of apoptosis in human LNCAP cells assessed as up regulation of Bax expression upto 20 uM measured after 6 hrs by Rt-PCR; type: functional, cell-based; conditions: dose microM <=20, time 6.0 hrs, TDE = time-dependent effect
[13] = Toxicity in mouse assessed as effect on glucose level measured after 3 days by blood analyser(reference value: 192+/- 33 mg/dl); type: tissue-based; conditions: 72 h, time 3 day
[14] = Toxicity in mouse assessed as effect on alanine transaminase level measured after 3 days by blood analyser(reference value: 679.50+/- 71.5 u/l); type: tissue-based; conditions: 72 h, time 3 day
[15] = Toxicity in mouse assessed as effect on blood urea nitrogen level measured after 3 days by blood analyser(reference value: 27+/- 2.6 mg/dl); conditions: in vivo, 72 h, time 3 day
[16] = Toxicity in mouse assessed as effect on alkaline phosphatase level measured after 3 days by blood analyser(reference value: 144.50+/- 83.5 u/l); type: tissue-based; conditions: 72 h, time 3 day
LNCaP [17] = test: Induction of apoptosis in human LNCAP cells assessed as up regulation of Caspase 9 expression upto 20 uM measured after 6 hrs by Rt-PCR; type: functional, cell-based; conditions: dose microM <=20, time 6.0 hrs, TDE = time-dependent effect
[18] = Toxicity in mouse assessed as effect on phosphate level measured after 3 days by blood analyser(reference value: 10.07+/- 1.06 mg/dl); type: tissue-based; conditions: 72 h, time 3 day
[19] = Toxicity in mouse assessed as effect on globulin level measured after 3 days by blood analyser(reference value: 3.17+/-0.31 g/dl); type: tissue-based; conditions: 72 h, time 3 day
LNCaP [20] = test: Antitumor activity against human LNCaP cells xenografted in mouse assessed as decrease in ROI of cancer tissue at 0.27 mg measured after 15 days by IVIS image analysis; type: functional; conditions: time 15 day
Summary of the method: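 LNCaP cells (5×10^6–6×10^6 cells/100 µL) injected subcutaneously into male nude mice; treatment given over 15 days, with controls receiving saline intraperitoneally every 4 days. Cancerous tissue visualized by in vivo imaging (IVIS).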

[21] = Toxicity in mouse assessed as effect on total protein level measured after 3 days by blood analyser(reference value: 5.7+/-0.4 g/dl); type: tissue-based; conditions: 72 h, time 3 day
[22] = Toxicity in mouse assessed as effect on potassium level measured after 3 days by blood analyser(reference value: 10.7+/-2.2 mmol/l); type: tissue-based; conditions: 72 h, time 3 day
[23] = Toxicity in mouse assessed as effect on sodium level measured after 3 days by blood analyser(reference value: 148.33+/-1.89 mmol/l); type: tissue-based; conditions: 72 h, time 3 day

With COc1ccc2cc([C@H](C)c3nnc(SCc4ccc(Cl)cc4)n3-c3ccc(F)cc3)ccc2c1 the IC50 (DU-145) was 57.4 µM, the IC50 (LNCaP [1]) was > 400 µM and the IC50 (PC-3) was > 400 µM.
In the case of COc1ccc2cc([C@H](C)c3nnc(SCc4ccc(F)cc4)n3-c3ccc(F)cc3)ccc2c1, the IC50 (DU-145) is reported as 60.2 µM, the IC50 (LNCaP [1]) is reported as 104 µM and the IC50 (PC-3) is reported as > 400 µM.
In the case of COc1ccc(CSc2nnc([C@@H](C)c3ccc4cc(OC)ccc4c3)n2-c2ccc(Cl)cc2)cc1, the IC50 (DU-145) is reported as 72.6 µM, the IC50 (LNCaP [1]) is reported as > 400 µM and the IC50 (PC-3) is reported as > 400 µM.
With COc1ccc2cc([C@H](C)c3nnc(SCc4ccc(C)cc4)n3-c3ccc(F)cc3)ccc2c1 the IC50 (DU-145) was 44.3 µM, the IC50 (LNCaP [1]) was > 400 µM and the IC50 (PC-3) was 229 µM.
In the case of COc1cccc(CSc2nnc([C@@H](C)c3ccc4cc(OC)ccc4c3)n2-c2ccc(Cl)cc2)c1, the IC50 (DU-145) is reported as > 400 µM, the IC50 (LNCaP [1]) is reported as 162 µM and the IC50 (PC-3) is reported as 138 µM.
Work on COc1ccc2cc([C@H](C)c3nnc(SCc4ccc(F)cc4)n3-c3ccc(Cl)cc3)ccc2c1 yielded an IC50 (DU-145) of 33.6 µM, an IC50 (LNCaP [1]) of 33.9 µM and an IC50 (PC-3) of 10.8 µM.
With COc1ccc2cc([C@H](C)c3nnc(SCc4c(Cl)cccc4Cl)n3-c3ccc(Cl)cc3)ccc2c1 the IC50 (DU-145) was 36.1 µM, the IC50 (LNCaP [1]) was > 400 µM and the IC50 (PC-3) was 34.7 µM.
Work on COc1cccc(CSc2nnc([C@@H](C)c3ccc4cc(OC)ccc4c3)n2-c2ccc(F)cc2)c1 yielded an IC50 (DU-145) of 19.2 µM, an IC50 (LNCaP [1]) of 14.5 µM and an IC50 (PC-3) of 211 µM.
With COc1ccc2cc([C@H](C)c3nnc(SCc4c(Cl)cccc4Cl)n3-c3cccc(Cl)c3)ccc2c1 the IC50 (DU-145) was > 400 µM, the IC50 (LNCaP [1]) was 73.7 µM and the IC50 (PC-3) was 165 µM.
With COc1ccc2cc([C@H](C)c3nnc(SCc4c(C)cc(C)cc4C)n3-c3cccc(Cl)c3)ccc2c1 the IC50 (DU-145) was 93.3 µM, the IC50 (LNCaP [1]) was > 400 µM and the IC50 (PC-3) was 16.3 µM.
Compound COc1ccc2cc([C@H](C)c3nnc(SCc4c(Cl)cccc4Cl)n3-c3ccc(F)cc3)ccc2c1 has an IC50 (DU-145) of 12.2 µM, an IC50 (LNCaP [1]) of 12.2 µM and an IC50 (PC-3) of 216 µM.
For COc1ccc2cc([C@H](C)c3nnc(SCc4ccc(C)cc4)n3-c3ccc(Cl)cc3)ccc2c1, the IC50 (DU-145) was 18.8 µM, the IC50 (LNCaP [1]) was 52.2 µM and the IC50 (PC-3) was 8.4 µM.
For COc1ccc(CSc2nnc([C@@H](C)c3ccc4cc(OC)ccc4c3)n2-c2ccc(F)cc2)cc1, the IC50 (DU-145) was > 400 µM, the IC50 (LNCaP [1]) was 22.8 µM and the inhibition [2] was “inactive”. For the same compound, the inhibition [3] was “inactive”, the IC50 (PC-3) was > 400 µM and the inhibition ([4]; time min <=120, in the assay text read “P38/MAPK” for “P28/MAPK”) was “inactive”. For the same compound, the inhibition [5] was “inactive”.
COc1ccc2cc([C@H](C)c3nnc(SCc4c(C)cc(C)cc4C)n3-c3ccc(F)cc3)ccc2c1 showed an IC50 (DU-145) of 10.2 µM, an Activity [6] of 0.25 mg/dL and an Activity [7] of 1.25 g/dL. For the same compound, the inhibition [8] was “Active”, the IC50 (LNCaP [1]) was 2.21 µM and the Activity [9] was 0.3 mg/dL. For the same compound, the Activity (LNCaP [10]) was “Tde”, the inhibition [2] was “Active” and the Activity (LNCaP [11]) was “Active”. For the same compound, the Activity (LNCaP [12]) was “Tde”, the Activity [13] was 154 mg/dL and the inhibition [3] was “Active”. For the same compound, the Activity [14] was 64.5 U/L, the Activity [15] was 21.5 mg/dL and the Activity [16] was 58 U/L. For the same compound, the IC50 (PC-3) was 43.3 µM, the Activity (LNCaP [17]) was “Tde” and the Activity [18] was 7.15 mg/dL. The Activity [19] was 3.6 g/dL, the “inhibition (INH)” value (LNCaP [20]) was 55% and the Activity [21] was 5.3 g/dL. For the same compound, the inhibition ([4]; time min <=120) was “Active”, the Activity [22] was 5.6 mmol/L and the inhibition [5] was “Active”. For the same compound, the Activity [23] was 137.5 mmol/L.
In the case of COc1ccc2cc([C@H](C)C(=O)NNC(=S)Nc3ccc(C(F)(F)F)cc3)ccc2c1, the IC50 (DU-145) is reported as 62.2 µM, the IC50 (LNCaP [1]) is reported as 92.8 µM and the IC50 (PC-3) is reported as 64.3 µM.
With COc1ccc2cc([C@H](C)c3nnc(SCc4ccc(Cl)cc4)n3-c3ccc(Cl)cc3)ccc2c1 the IC50 (DU-145) was 109 µM, the IC50 (LNCaP [1]) was 110 µM and the IC50 (PC-3) was 5.8 µM.
In the case of COc1ccc2cc([C@H](C)c3nnc(SCc4ccccc4)n3-c3ccc(Cl)cc3)ccc2c1, the IC50 (DU-145) is reported as 35.8 µM, the IC50 (LNCaP [1]) is reported as 50.4 µM and the IC50 (PC-3) is reported as 14.2 µM.
